Source: PubChem BioAssay
Compounds with a hit are over-represented: about 4% of the library has one in this group of screens.
TAAR1 agonist: human TAAR1 agonists, primary screen, Fluo-8 calcium fluorescence, CHO RD-HGA16 cells. activation, % at 3 µM. AID 624467, 2012. 0.99% of 360,000 active. vehicle wells 0%, saturating PEA agonist 100%. Trace amine-associated receptor 1 (Homo sapiens), Q96RJ0;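 active means activation above the mean activation of all test compounds in the run plus 3 SD, cut at about 38% in these data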
Target sequence (Q96RJ0 whole entry, looked up): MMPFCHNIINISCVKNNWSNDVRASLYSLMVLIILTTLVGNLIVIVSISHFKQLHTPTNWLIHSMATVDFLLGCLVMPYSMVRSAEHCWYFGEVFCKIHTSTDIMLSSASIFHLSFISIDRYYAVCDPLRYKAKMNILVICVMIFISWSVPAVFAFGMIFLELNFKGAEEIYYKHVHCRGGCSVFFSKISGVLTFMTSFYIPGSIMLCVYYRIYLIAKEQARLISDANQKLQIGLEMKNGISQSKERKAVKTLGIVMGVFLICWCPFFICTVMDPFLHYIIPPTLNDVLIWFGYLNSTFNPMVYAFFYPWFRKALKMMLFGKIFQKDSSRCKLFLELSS
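Test system: RD-HGA16 (CHO) cells co-expressing Gα16 and hTAAR1 / Benchmarks: DMSO vehicle as 0%, PEA at EC100 as 100% / Repeats: no replicates (n 1) / Measure: % activation from peak over basal fluorescence ratio, DMSO-to-PEA scaled / Timing: 17-24 h plating, Fluo-8 75 min 37 °C, 30 min RT / Technique: kinetic Fluo-8 calcium fluorescence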
OX1R antag-1: OX1R (HCRTR1) antagonists, primary screen, fluorescence, CHO/OX1R cells, Fluo-8 calcium, orexin A. Orexin/Hypocretin receptor type 1 (Homo sapiens), O43613. Fluo-8 calcium fluorescence. inhibition, % at 5 µM. 0.43% of 330,000 active. AID 434989, 2010;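 active means inhibition above its plate's threshold, mean inhibition of all tested compounds on the plate plus 3 SD, cut at about 37% in these data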;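 further: 0% = orexin A challenge wells and 100% = SB-334867-A antagonist wells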
Target sequence (O43613 whole entry, looked up): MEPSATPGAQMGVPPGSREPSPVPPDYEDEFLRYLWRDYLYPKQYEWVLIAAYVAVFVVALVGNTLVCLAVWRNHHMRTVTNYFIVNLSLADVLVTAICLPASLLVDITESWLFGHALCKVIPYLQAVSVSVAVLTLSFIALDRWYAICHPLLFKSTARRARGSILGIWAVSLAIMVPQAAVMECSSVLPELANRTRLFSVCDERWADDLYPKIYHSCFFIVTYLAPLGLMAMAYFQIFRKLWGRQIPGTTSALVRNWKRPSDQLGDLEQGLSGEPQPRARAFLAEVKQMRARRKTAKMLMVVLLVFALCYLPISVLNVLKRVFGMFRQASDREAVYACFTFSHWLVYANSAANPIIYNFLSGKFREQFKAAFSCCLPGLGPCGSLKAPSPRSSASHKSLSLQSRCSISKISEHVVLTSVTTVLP
TAAR1 antag: human TAAR1 antagonists, primary screen, Fluo-8 calcium fluorescence, CHO RD-HGA16 cells | Trace amine-associated receptor 1 (Homo sapiens), Q96RJ0 | antagonist | 1.5% of 360,000 active | inhibition, % at 3 µM;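 active means inhibition above a per-plate cutoff, the mean inhibition of test compounds on that plate plus 3 SD, cut at about 49% in these data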;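 further: 0% = DMSO plus EC80 beta-PEA response and 100% = DMSO alone without agonist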
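Test system: CHO RD-HGA16 cells bearing hTAAR1 | Reagent: β-PEA, EC80 | Compound dosing: 3 µM, single point | Schedule: Dye loading 75 min at 37 °C, then 30 min room temperature | Signal: Calcium fluorescence with Fluo-8 | Evaluation: Percent inhibition of PEA-evoked calcium signal, max/basal emission ratio | Control set: DMSO-only wells and EC80 β-PEA-stimulated wells | Repeats: Singlicate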
CHO parental Ca: ATP-evoked calcium signal inhibitors, parental CHO, primary screen, counter-screen for OX1R antagonist project, cell-based, fluorescence, Fluo-8 calcium dye. inhibition, % at 5.6 µM. parental CHO-K1, ATP-induced calcium, Fluo-8 fluorescence. 0.63% of 330,000 active;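 active means inhibition above that plate's mean sample inhibition plus 3 SD, cut at about 26% in these data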;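 further: 0% = ATP-challenged DMSO wells and 100% = DMSO wells without ATP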
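Test system: untransfected parental CHO cell line; also added: ATP stimulus; dosing: 5.6 µM, single dose; signal: calcium-sensitive Fluo-8 fluorescence; measure: percent inhibition of ATP-evoked calcium rise, normalized to controls; benchmarks: low control ATP plus DMSO, high control DMSO only; replication: one well per compound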
OX1R antag-2: antagonists of human orexin 1 receptor (OX1R); inhibition, % at 6.6 µM; 1.8% of 330,000 active; OX1R-expressing cells, FRET antagonist read-out; in the data active means inhibition mostly above about 38%, no sharp cut-off; inactive means mostly below about 40%;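 further: 0% = agonist challenge alone and 100% = reference antagonist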
TAAR1 nonsel count: nonselective antagonists in TAAR1 counter-screen cells, counter-screen for hTAAR1 antagonist project, cell-based, fluorescence, calcium; 77% of 2,400 active; counterscreen cell line, antagonist mode; shares compounds with TAAR1 antag; inhibition, % at 3 µM; in the data active means inhibition above about 22%;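 further: CHO-Ga16 host cells stimulated with ATP at an EC80 level; 0% = agonist EC80 plus vehicle and 100% = vehicle without agonist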
TAAR1 antag conf: human TAAR1 antagonists, retest of hits, confirmation, cell-based, fluorescence; TAAR1-expressing cells, fluorescence antagonist read-out; inhibition, % at 3 µM; 40% of 2,400 active; shares compounds with TAAR1 antag; in the data active means inhibition above about 49%;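 further: CHO-Ga16 host cells challenged with agonist PEA near its EC80; 0% = agonist at EC80 plus vehicle and 100% = vehicle with no agonist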
Ga16 ag counter: calcium activation in Ga16-expressing cells, counter-screen for TAAR1 antagonist project, cell-based, fluorescence | shares compounds with TAAR1 antag | agonist counterscreen | activation, % at 3 µM | 18% of 2,400 active | AID 651953, 2012; in the data active means activation above about 12%;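 further: 0% = vehicle wells and 100% = saturating stimulus response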
TAAR1 ag counter: TAAR1 activation by candidate antagonists – cell-based, fluorescence, counter-screen for TAAR1 antagonist project; shares compounds with TAAR1 antag; hTAAR1 cell line, agonist mode; activation, % at 3 µM; 2% of 2,400 active; in the data active means activation above about 37%;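 further: CHO cells stably expressing TAAR1 with calcium dye readout; 0% = DMSO vehicle and 100% = full agonist response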
The depositor's hits bear a star; x = no result shown.

SMILES | TAAR1 agonist | OX1R antag-1 | TAAR1 antag | CHO parental Ca | OX1R antag-2 | TAAR1 nonsel count | TAAR1 antag conf | Ga16 ag counter | TAAR1 ag counter
O=C(Nc1ccccc1OC(=O)c1ccc(Cl)cc1)c1ccc(Cl)cc1 | 0 | -13 | 54* | -23 | 6 | -2 | 53* | 1 | 9
Cc1cc(C)n(-c2ncnc3ccccc23)n1 | 16 | -24 | -15 | -6 | 8 | x | x | x | x
CCCCCCC(=O)N(O)C1CC(=O)N(c2ccc(Br)cc2)C1=O (stereo not given) | -4 | 2 | 106* | -12 | 14 | 12 | 13 | 2 | 1
COC(=O)c1cccc(Nc2nc(-c3cccnc3)nc3ccccc23)c1 | 17 | -21 | 67* | -28 | 20 | 27* | 39 | 5 | 5
Cc1cc(NCCO)nc(-n2nc(C)cc2C)n1 | 1 | 9 | 57* | 0 | 1 | -3 | -4 | 2 | 2
Cc1cccc(C(=O)OCC(=O)c2ccc3c(c2)NC(=O)CO3)c1 | 10 | 5 | 46 | -4 | 3 | x | x | x | x
CCCCN(Cc1cc2cc(OC)ccc2[nH]c1=O)S(=O)(=O)c1ccc(C)cc1 | 5 | -13 | 77* | -14 | 5 | 14 | 48 | 7 | 22
CCC(C)Sc1cccc(-c2nc3ccccn3c2NCc2ccccc2)c1 (stereo not given) | 13 | 46 | 84* | 14 | 25 | 42* | 70* | 11 | 14
N=c1c(C(=O)NCc2ccc3c(c2)OCO3)cc2c(=O)n3ccccc3nc2n1Cc1cccnc1 | 6 | -13 | -2 | -18 | 28 | x | x | x | x
COc1ccccc1CCn1cnc(-c2ccccc2)c1CC(C)C | 7 | x | 56* | x | x | 41* | 49* | 12* | 26
Cc1cc(/C=C(\C#N)c2nc3ccccc3[nH]2)c(C)n1C | 2 | -21 | -12 | -20 | 21 | x | x | x | x
CN(C1CCCCC1)S(=O)(=O)c1ccc(NC(=O)c2ccc(Br)o2)cc1 | 15 | -7 | 63* | -24 | 37 | 23* | 44 | 7 | 10
Cc1ccc(-c2nc3cccnc3s2)cc1NS(=O)(=O)c1ccc2c(c1)OCCO2 | 9 | -25 | 59* | -15 | 19 | 30* | 37 | 7 | 2
COc1ccc(-c2csc3ncnc(N4CCN(c5ccccc5OC)CC4)c23)cc1 | 1 | -28 | 62* | -16 | 11 | 27* | 41 | 5 | 10
C[C@@H](NC(=O)[C@@H]1Cc2ccccc2CN1)C(=O)NCC1CCCO1 (stereo not given in full) | 6 | -4 | -17 | -2 | 5 | x | x | x | x
O=C(NNC(=S)Nc1ccc(Cl)cc1Cl)c1ccc(N2CCOCC2)c([N+](=O)[O-])c1 | 0 | 1 | -2 | 1 | 57 | x | x | x | x
COc1cccc(CNC(=O)C2CCCN(c3nc4ccccc4o3)C2)c1 (stereo not given) | 2 | -14 | -6 | -16 | 39 | x | x | x | x
COc1ccc(Cl)cc1NC(=O)CCCn1c(=O)c2cccn2c2cccnc21 | 5 | x | 16 | x | x | x | x | x | x
NC(Cc1ccc(C(F)(F)F)cc1)c1csc(NC(=O)Nc2ccccc2Cc2ccccc2)n1 (stereo not given) | 21 | x | 33 | x | x | x | x | x | x
CC(=O)c1ccc(NC(=O)N2CCc3ccccc3C2)cc1 | 14 | -26 | 21 | -8 | 3 | x | x | x | x
CSc1ccccc1NC(=O)c1cc(-c2cccs2)on1 | 29 | -10 | 55* | -8 | 54* | 11 | 5 | 1 | 5
CCOc1ccccc1CNC(=O)C1CCN(S(=O)(=O)N2CCC(C)CC2)CC1 | -1 | x | 5 | x | x | x | x | x | x
COC(=O)C1=C(C)N(Cc2ccc(Cl)cc2)C(=S)NC1c1cccc(OC)c1 (stereo not given) | 0 | x | 51* | x | x | 20 | 22 | -1 | -1
COc1ccc(C(=O)Nc2nc(CC(=O)NCc3c(F)cccc3F)cs2)cc1 | 13 | x | 71* | x | x | 25* | 50* | 14* | 12
CC1(c2ccc(OC(F)F)cc2)NC(=O)N(CC(=O)Nc2ccc(S(N)(=O)=O)cc2)C1=O (stereo not given) | 8 | -5 | -4 | -6 | 5 | x | x | x | x
COc1cc(/C=C2/CCCC(C(=O)C(F)(F)F)=C2O)ccc1O | 0 | 6 | -29 | -7 | 8 | x | x | x | x
COC(=O)[C@H]1C[C@@H]1[C@H](NC(=O)[C@H]1C[C@@H]1[C@H](NC(=O)OCc1ccccc1)c1ccccc1)c1ccccc1 | 11 | -24 | 59* | -23 | 32 | 30* | 34 | 5 | 1
COc1cc(CNC(C)c2ccccc2)cc(Br)c1OCc1ccc(F)cc1 (stereo not given) | 9 | 29 | 47 | 12 | 12 | x | x | x | x
COc1ccc(CCN2C(=O)CN=C2Nc2ccc(F)cc2)cc1OC | 5 | 3 | 0 | -20 | 33 | x | x | x | x
